# A selection: hits, their analogues and other compounds. The true share with any hit is near 0.97%.
# A3G deaminase: APOBEC3G (human) deaminase inhibition. recombinant A3G, ssDNA deamination FAM/TAMRA fluorescence. 0.28% of 330,000 active. inhibition, % at 20 µM. Q9HC16;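 active means inhibition of at least 40% at 20 µM, with no more than 30% in the related APOBEC3A deaminase screen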
# Target sequence (Q9HC16 whole entry, looked up): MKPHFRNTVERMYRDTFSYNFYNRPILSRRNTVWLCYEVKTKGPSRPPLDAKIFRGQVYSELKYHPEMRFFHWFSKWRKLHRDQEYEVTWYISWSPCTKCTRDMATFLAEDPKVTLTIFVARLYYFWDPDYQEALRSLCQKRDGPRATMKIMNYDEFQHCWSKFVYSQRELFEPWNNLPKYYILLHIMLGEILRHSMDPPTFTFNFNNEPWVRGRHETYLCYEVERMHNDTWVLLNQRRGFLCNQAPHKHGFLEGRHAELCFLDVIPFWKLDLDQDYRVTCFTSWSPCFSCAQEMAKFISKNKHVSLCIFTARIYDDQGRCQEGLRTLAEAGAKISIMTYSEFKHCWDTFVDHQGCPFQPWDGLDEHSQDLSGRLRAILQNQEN
# APOBEC3A inh: human APOBEC3A DNA deaminase inhibition | recombinant A3A, FAM/TAMRA ssDNA deamination fluorescence | AID 493011 | P31941 | inhibition, % at 20 µM | 0.41% of 330,000 active;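 active means at least 40% inhibition at 20 µM here, with at most 30% in a related deaminase screen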
# Target sequence (P31941 whole entry, looked up): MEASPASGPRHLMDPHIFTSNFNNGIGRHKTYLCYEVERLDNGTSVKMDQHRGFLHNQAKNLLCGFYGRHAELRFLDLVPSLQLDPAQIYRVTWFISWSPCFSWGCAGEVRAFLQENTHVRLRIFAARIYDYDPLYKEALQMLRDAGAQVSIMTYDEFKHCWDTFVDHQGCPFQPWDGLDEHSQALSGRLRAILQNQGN
# UCH37 inh: inhibitors of human deubiquitinating enzyme UCH37; purified proteasome/UCH37, Ub-AMC cleavage fluorescence; inhibition, % (no concentration beside the values); 0.33% of 330,000 active; AID 588478;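 active means mean inhibition over replicate wells above about 20%, limit read from the data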
#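 Material: Human UCH37 enzyme supplied as purified proteasome complex | Schedule: 30 min compound-proteasome preincubation then 25 min substrate reaction, room temperature | Detection: AMC fluorescence from Ub-AMC cleavage, excitation 355 nm, emission 460 nm | Benchmarks: Wells without proteasome as full block, compound-free enzyme plus substrate as uninhibited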
# GASC-1 inh: blocks human GASC-1 demethylase activity. Q9H3R0. inhibition, % at 2.35 µM. 0.069% of 330,000 active. GST-JMJD2C(1-420) H3K9me3 demethylation, DELFIA europium. AID 2099;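 active means more than half of a compound's replicate wells show inhibition beyond 50%, single wells judged on their own value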;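 further: signal counts dimethyl H3K9 product captured on neutravidin plate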
# A3G conf: confirmation of human APOBEC3G DNA deaminase inhibitors | shares compounds with A3G deaminase | recombinant A3G ssDNA deaminase, UDG/FAM-TAMRA fluorescence | inhibition, % at 20 µM | 72% of 890 active | AID 493152;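 active means inhibition reaching a set limit in any replicate at 20 µM, the limit being 80% of the first screen's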
# UDG ctr A3G: inhibits E. coli UDG, flagging false APOBEC3G inhibitors; shares compounds with A3G deaminase; UDG counterscreen, FAM/TAMRA oligo fluorescence; inhibition, % at 20 µM; 710 tested, under 10 active; AID 504715;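 active means compounds giving 40% or more inhibition at 20 µM in any one of the three replicates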;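 further: inhibitors lower the FAM signal released by uracil excision and alkaline cleavage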
# A number is an active result; 0 = inactive; ? = inconclusive; - = no result given; ! = a repeat was not active.
SMILES,A3G deaminase,APOBEC3A inh,UCH37 inh,GASC-1 inh,A3G conf,UDG ctr A3G
CCCc1ccc(C2=Nn3c(nnc3C(C)C)SC2)cc1,49.7,0,0,0,0,0
Cc1nn(CC(=O)NN=Cc2ccc(F)cc2)c(C)c1[N+](=O)[O-],-,-,0,-,-,-
NNC(=O)Nc1cccc(C(F)(F)F)c1,57,0,0,0,0,-
S=C(c1ccc(-c2cccc(Cl)c2)o1)N1CCOCC1,43.3,0,0,0,0,0
Cc1ccc(NC(=O)c2ccc(Cl)c(N3C(=O)C=CC3=O)c2)cc1,45.8,0,0,0,53.4,0
C=C(C)C(=O)Nc1cccc(C2=NOC3(C2)C[C@H](C(N)=O)N(C(=O)/C=C/C)C3)c1 (stereo not given in full),86.3,0,0,0,91.3,0
COc1cccc(OCCn2cc(C(=O)c3ccco3)c3ccccc32)c1,0,0,0,0,-,-
COc1cc2cc3c(N)c(C(=O)Nc4sc(C)c(C)c4C#N)sc3nc2cc1OC,47.8,0,0,0,26.6,0
O=C(COc1ccc(Cl)cc1)Nc1nc(-c2ccncc2)cs1,42.2,0,0,0,0,-
CCCCCOCC1CC(CC(C)=NNc2nc(-c3ccccc3)cs2)C(=O)O1 (stereo not given),-,-,0,-,-,-
O=C1/C(=C\c2cccc(O)c2O)SC(=S)N1Cc1ccccc1,62.1,0,-,0,59.5,0
CC/C(=N/Nc1cccc(C)c1)c1cnnc(SC)n1,46.2,0,-,0,0,-
CC(=O)N=Cc1c(C)c(C#N)c(=O)n(C)c1O,0,0,0,0,-,-
CCOC(=O)Cn1cc(C#N)c2ccccc21,0,0,0,0,-,-
CCOC(=O)Cc1csc(-n2sc3ccccc3c2=O)n1,81.4,0,0,0,84.0,0
COc1ccccc1NC(=O)C(=NOCc1ccc(F)cc1)C(C)=O,-,-,0,-,-,-
CCn1cc(C=NNS(=O)(=O)c2ccc(C)cc2)c(C)n1,-,-,0,-,-,-
O=C(CCS(=O)(=O)c1ccc(F)cc1)Nc1nc(-c2ccncc2)cs1,61.1,0,0,0,52.6,-
O=C(NCCCN1CCOCC1)c1sc2cc([N+](=O)[O-])ccc2c1Cl,58.3,0,0,0,84.7,0
CCc1nc(-c2ccc(-c3ccc(OC)cc3)nc2OC)no1,0,0,0,0,-,-
COc1cc(C=NNc2nc(-c3ccc(C)cc3)c(NC(C)=O)s2)ccc1O,-,-,0,-,-,-
Cc1ccc(-n2c(N)c(C(N)=O)sc2=S)c(C)c1,45.4,0,0,0,0,-
C=CCn1c(CSc2ccccc2[N+](=O)[O-])n[nH]c1=S,45.5,0,0,0,68.2,0
Cc1cc(-c2ccco2)c(C#N)c2nc3ccccc3n12,53,0,0,0,47,-
O=[N+]([O-])c1ccccc1/C=N/Nc1nc(N2CCCC2)nc(N2CCCC2)n1,0,0,-,0,-,-
SMILES,A3G deaminase,APOBEC3A inh,UCH37 inh,GASC-1 inh,A3G conf,UDG ctr A3G
Cc1cccc(/C=N/n2c(-c3ccncc3)n[nH]c2=S)c1,78.5,0,-,0,99.3,0
Nc1c(C(=O)N2CCOCC2)sc(=S)n1-c1ccccc1,52.3,0,0,0,30.8,0
CS(=O)(=O)c1ccc(-c2nn[nH]n2)cc1,0,0,0,0,-,-
CC(C)c1nnc2n1N=C(c1ccc(Cl)cc1)CS2,0,0,0,0,-,-
CC(=NNC(=O)c1nn(C)cc1Br)c1ccc(NC(=O)c2ccncc2)cc1,-,-,0,-,-,-
CC(C)(C)S(=O)(=O)Cc1nc(-c2ccc(Cl)c(Cl)c2)cs1,67.3,0,0,0,0,-
COc1ccc2c(c1)O/C(=C\c1ccco1)C2=O,0,0,0,0,-,-
C[C@]12CCC3c4ccc(O)cc4CCC3C1CCC2=NN (stereo not given in full),-,-,0,-,-,-
Cc1ccc(C(=O)OCc2nnc(-c3ccccc3)o2)s1,0,0,0,0,-,-
COc1ccc(CC(=O)NN=Cc2cccnc2)cc1OC,-,-,0,-,-,-
CC(=O)C(Sc1nn(C)c(=S)s1)C(=O)Nc1ccccc1 (stereo not given),56.6,0,0,0,40.3,0
COc1ccc(-n2c(SCC(=O)C(C)(C)C)nc3c(sc(=S)n3-c3ccccc3)c2=O)c(OC)c1,40.4,0,0,0,50.0,0
CCc1cc(/C(Cc2ccccn2)=N\Nc2ccccc2)c(O)cc1O,41.7,0,-,0,0,0
CC(C)(C)c1ccc(NC(=O)COC(=O)c2ccc([N+](=O)[O-])s2)cc1,-,-,0,0,-,-
CC1Cc2ccccc2N1C(=O)CON=Cc1ccc(OC(F)F)cc1 (stereo not given),-,-,0,-,-,-
Cc1ccc(NC(=O)C(C#N)=NNc2ccc(C(=O)O)cc2)c(C)c1,-,-,0,-,-,-
Cc1occc1-c1n[nH]c(=S)n1-c1ccccc1,42.0,0,0,0,14.4,0
CC(=NN=Cc1ccccc1)c1nnn(-c2nonc2N)c1C,-,-,0,-,-,-
CCCCN1C(=O)C2(NNc3ccccc3O2)c2ccccc21 (stereo not given),42.9,0,0,0,0,-
CCOc1ccc(C=NNC(=O)c2cc(-c3ccco3)nc3ccccc23)cc1,-,-,0,-,-,-
CCC[N+]1(CC#CC(O)(c2ccccc2)C2CCCCC2)CCCCC1 (stereo not given),0,0,0,0,-,-
Nc1nc(-c2cc3c(cc2Cl)OCCO3)cs1,52.0,0,0,0,0,0
O=C(O)c1ccc2c3c(ncnc13)-c1ccccc1C2=O,60.7,0,0,0,41.2,0
Cc1ccsc1/C=N/n1c(-c2ccco2)n[nH]c1=S,42.1,0,-,0,76.8,0
Cc1ccccc1CN1CCC(Oc2ccc(C(=O)N3CCCC3)cc2)CC1,0,0,0,0,-,-
SMILES,A3G deaminase,APOBEC3A inh,UCH37 inh,GASC-1 inh,A3G conf,UDG ctr A3G
COC(=O)/C=C1\SC(N2CCOCC2)=C(c2ccc(OC)cc2)C1=O,55.3,0,0,0,20.1,0
CS(=O)(=O)N(CC(=O)NCCc1ccccc1)C1CCCCC1,0,0,0,0,-,-
S=c1[nH]nc(-c2ccco2)n1/N=C/c1c(Cl)cccc1Cl,43.2,0,-,0,71.2,0
CC(CCc1ccccc1)=NNC(=O)CC(=O)NCCc1ccccc1,-,-,0,-,-,-
CCSc1n[nH]c(=S)s1,52.2,0,0,0,59.2,0
C[N+]1(CC(=O)OC2CCCCCCCCCCC2)CCCC1,0,0,0,0,-,-
CN1CCc2cccc3c2[C@H]1Cc1ccc(O)c(O)c1-3,50.8!,0,0,?,102.7,0
CCC(=O)NC1=C(Cl)C(=O)C(NC(=O)CC)=C(Cl)C1=O,86.6,0,-,-,95.7,0
O=C1N/C(=N\N=Cc2ccco2)SC1Cc1ccc(F)cc1 (stereo not given),-,-,0,-,-,-
CCC(Oc1ccccc1)C(=O)Nc1ccc(C)c(S(=O)(=O)N2CCOCC2)c1 (stereo not given),81.4,0,0,0,0,-
CC(/C=N/n1c(-c2ccncc2)n[nH]c1=S)=C\c1ccco1,65.7,0,-,0,90.1,0
COCc1cc(C=NNC(=O)c2ccc(Cl)cc2)ccc1OC,-,-,0,-,-,-
COC(=O)c1ccc(C=NNC(=O)c2cccc(F)c2)cc1,-,-,0,-,-,-

# From PubChem BioAssay
